In brackets after ≈: the same amount, converted by molar mass.
Legend:
[1] = test system: Mycobacterium tuberculosis; assay: Antimycobacterial activity against Mycobacterium tuberculosis H37Rv assessed as growth inhibition after 5 days by MTT assay; format: functional; settings: 120 h
Method in brief: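 MTB inoculum made from 20–30-day slant growth in Tween 80/0.2% BSA, adjusted to McFarland No. 1, then diluted in 7H9GC broth (Middlebrook 7H9, glycerol, Casitone, OADC). Final inoculum about 1.2 × 10^6 CFU/mL. Compounds taken from DMSO stock to final 0.4–25 in broth, with a DMSO control. Plates run 5 days at 37 °C, then tetrazolium (MTT)–Tween 80 added for a further 24 h at 37 °C. Read-out is MIC.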

[2] = Cytotoxicity against mouse J774.1 cells assessed as cell viability after 48 hrs by MTT assay; format: cell-based; settings: J774.1, 48 h
Method in brief: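 J774.1 macrophages in DMEM with 4 mM L-glutamine and 10% heat-inactivated FCS, 5×10^4 cells/well, attached 48 h at 37 °C, 5% CO2. Exposed 48 h to compounds (12.5–400.0 µM) or vehicle. MTT 0.1 mg/mL final, 3 h at 37 °C; formazan dissolved in DMSO/glycine buffer pH 10.5, A560. IC50 by linear regression versus solvent control.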

Trypanosoma cruzi [3] = assay: Trypanosomicidal activity against amastigote stage of Trypanosoma cruzi Tulahuen C4 transfected with beta-D-galactosidase infected in african green monkey Vero cells assessed as growth inhibition incubated 5 days prior to beta-D-galactopyranoside addition measured after 4 to 5 hrs by colorimetric assay; format: functional, organism-based
Method in brief: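 VERO monolayer in phenol red-free RPMI 1640 with 10% FCS, infected with 5×10^4 LacZ-transfected Tulahuen C4 trypomastigotes/well, 24 h at 37 °C, 5% CO2. Compounds added for 5 days. CPRG substrate added, 4–5 h at 37 °C, A570. Actives (>50% inhibition) retested in duplicate at 10.0–0.16; IC50 by logarithmic regression versus untreated control.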

Trypanosoma cruzi [4] = assay: Trypanosomicidal activity against axenic epimastigote stage of Trypanosoma cruzi Tulahuen 2 assessed as growth inhibition; format: functional, organism-based
Method in brief: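 Tulahuen 2 epimastigotes grown axenically at 28 °C in BHI-tryptose with 5% FCS, harvested late log phase, 3×10^6/mL in 24-well plates. Compound added from DMSO stock (≤1% DMSO). Growth as A590 at day 0 and day 5; % inhibition from blank-corrected absorbances; ID50 = concentration halving absorbance relative to untreated controls.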

[5] = Selectivity index, ratio of IC50 for mouse J774.1 cells to MIC for Mycobacterium tuberculosis H37Rv; format: functional
Method in brief: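 Cytotoxicity: J774.1 macrophages in DMEM with 4 mM L-glutamine and 10% heat-inactivated FCS, seeded at 5 × 10^4/well, attached 48 h at 37 °C, 5% CO2. Exposed 48 h to 12.5–400.0 µM compound or vehicle. MTT at 0.1 mg/mL final for 3 h, formazan dissolved in DMSO/glycine buffer pH 10.5, A560 read. IC50 by linear regression, divided by the MIC against the same MTB strain.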

[6] = Selectivity index, ratio of IC50 for mouse J774.1 cells to IC50 for amastigote stage of Trypanosoma cruzi Tulahuen C4; format: toxicity; settings: read-out: Ratio IC50
[7] = Selectivity index, ratio of IC50 for mouse J774.1 cells to IC50 for axenic amastigote stage of Leishmania amazonensis MHOM/BR/76/LTB-012; format: toxicity; settings: read-out: Ratio IC50
Leishmania amazonensis = assay: Leishmanicidal activity against axenic amastigote stage of Leishmania amazonensis MHOM/BR/76/LTB-012 assessed as growth inhibition after 72 hrs by MTT assay; format: functional, organism-based; settings: MHOM/BR/76/LTB-012, 72 h
Method in brief: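 L. amazonensis axenic amastigotes (MHOM/BR/76/LTB-012), weekly passages in MAA/20 at 32 °C, 5% CO2. Seeded in 96-well plates; compounds in DMSO at 100 to 1 final, 72 h. MTT added for 4 h, stopped with 50% isopropanol–10% SDS, 30 min agitation at room temperature, A570. Triplicate; % inhibition versus control, IC50 from several concentrations.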

SMILES	MIC [1] [µM]	IC50 [2] [µM]	IC50 (Trypanosoma cruzi [3]) [µM]	IC50 (Trypanosoma cruzi [4]) [µM]	Selectivity Index [5]	selectivity ratio [6]	selectivity ratio [7]	IC50 (Leishmania amazonensis) [µM]
COc1ccc(/C=N/NC(=O)c2no[n+]([O-])c2C)cc1OC	> 81.6	> 400	–	–	–	–	–	–
Cc1c(/C=N/NC(=O)c2cccnc2)no[n+]1[O-]	> 101	> 400	> 40.5	> 150	–	–	–	–
O=C(N/N=C/c1c(-c2ccccc2)no[n+]1[O-])c1cnn(-c2ccccc2)c1	> 66.8	41.7	> 26.7	> 150	<0.6	–	–	–
Cc1c(/C=N/NC(=O)c2no[n+]([O-])c2C)no[n+]1[O-]	> 93.6	> 400	> 37.5	81.3	–	–	–	–
CC(=O)Nc1ccc(/C=N/NC(=O)c2no[n+]([O-])c2C)cc1	> 82.5	235	> 33	> 150	<3	–	–	–
COc1cc(/C=N/NC(=O)c2no[n+]([O-])c2C)cc(OC)c1OC	> 74.4	> 300	–	–	–	–	–	–
Cc1c(C(=O)N/N=C/c2ccccc2O)no[n+]1[O-]	> 95.4	246	> 38.7	39.8	<3	< 6	–	–
O=C(N/N=C/c1c(-c2ccccc2)no[n+]1[O-])c1cccnc1	40.5 (≈ 12.5 µg/mL)	195	> 32.4	58.9	5	< 6	–	–
Cc1c(C(=O)N/N=C/c2cccc(O)c2)no[n+]1[O-]	> 95.4	> 400	> 38.2	> 150	–	–	> 89	4.5
Cc1c(C(=O)N/N=C/c2ccc(N(C)C)cc2)no[n+]1[O-]	> 86.5	129	> 34.6	> 150	<1.5	< 3	–	–
Cc1c(/C=N/NC(=O)c2ccc3c(c2)OCO3)no[n+]1[O-]	> 86.2	132	> 34.5	> 150	<1.5	< 1.5	40	3.3
NNC(=O)c1cnn(-c2ccccc2)c1	–	–	> 49.5	–	–	–	–	–
NNC(=O)c1cccnc1 [NICOTINIC ACID HYDRAZIDE]	–	–	> 73	> 150	–	–	–	–
Cc1c(C(=O)N/N=C/c2ccc([N+](=O)[O-])o2)no[n+]1[O-]	44.5 (≈ 12.5 µg/mL)	68	> 35.6	50.1	1.5	< 2	–	–
Cc1[nH]cnc1C(=O)N/N=C/c1c(-c2ccccc2)no[n+]1[O-]	> 80.1	> 400	> 32.1	> 150	–	–	–	–
O=C(N/N=C/c1ccc2nonc2c1)c1cccnc1	> 93.6	209	> 37.5	> 150	<2	< 5.5	–	–
NNC(=O)c1ccc2c(c1)OCO2	–	–	> 55.6	> 150	–	–	–	–
Cc1c(C(=O)N/N=C/c2ccccn2)no[n+]1[O-]	> 101	> 400	> 40.5	> 150	–	–	–	–
Cc1c(C(=O)N/N=C/c2ccc([N+](=O)[O-])s2)no[n+]1[O-]	42.1 (≈ 12.5 µg/mL)	> 400	> 33.7	50	>10	–	–	–

SMILES	MIC [1] [µM]	IC50 [2] [µM]	IC50 (Trypanosoma cruzi [3]) [µM]	IC50 (Trypanosoma cruzi [4]) [µM]	Selectivity Index [5]	selectivity ratio [6]	selectivity ratio [7]	IC50 (Leishmania amazonensis) [µM]
COc1ccc(/C=N/NC(=O)c2no[n+]([O-])c2C)cc1O	> 85.6	> 400	–	–	–	–	> 48	8.3
Cc1c(C(=O)N/N=C/c2ccc(C(F)(F)F)cc2)no[n+]1[O-]	> 79.6	> 400	> 31.9	> 150	–	–	–	–
COC(=O)c1no[n+]([O-])c1C	–	–	> 62.3	> 50	–	–	–	–
Cc1c(/C=N/NC(=O)c2cnn(-c3ccccc3)c2)no[n+]1[O-]	> 80.1	295	> 32.1	> 150	<4	–	–	–
Cc1nc2ccccn2c1C(=O)N/N=C/c1no[n+]([O-])c1C	> 83.3	> 400	> 33.3	> 150	–	–	> 32	12.6
Cc1c(C(=O)N/N=C/c2ccccc2)no[n+]1[O-]	> 102	> 400	> 40.7	151	–	–	–	–
Cc1c(C(=O)N/N=C/c2ccc(C(=O)O)cc2)no[n+]1[O-]	> 86.2	> 300	> 34.5	> 150	–	–	–	–
O=C(N/N=C/c1ccc2nonc2c1)c1ccncc1	> 93.6	> 400	> 37.5	> 150	–	–	–	–
Cc1c(C(=O)NN)no[n+]1[O-]	–	–	> 62.3	> 50	–	–	–	–
Cc1c(C(=O)N/N=C/c2ccc3c(c2)OCO3)no[n+]1[O-]	> 86.2	> 400	> 34.5	> 150	–	–	–	–
Cc1c(C(=O)N/N=C/c2ccc(Br)cc2)no[n+]1[O-]	> 74	162	> 29.6	> 150	<2	< 5	–	–
NNC(=O)c1ccncc1 [ISONIAZID]	0.4 (≈ 0.0549 µg/mL)	> 400	–	> 150	>1000	–	–	–
Cc1c(C(=O)N/N=C/c2c(-c3ccccc3)no[n+]2[O-])no[n+]1[O-]	> 75.8	> 400	> 30.3	25.1	–	–	–	–
Cc1c(C(=O)N/N=C/c2ccc([N+](=O)[O-])cc2)no[n+]1[O-]	> 85.9	> 300	> 34.4	> 150	–	–	> 38	7.9
Cc1nc2ccccn2c1C(=O)NN	–	–	> 52.6	> 150	–	–	> 13	29.8
Cc1nc2ccccn2c1C(=O)N/N=C/c1ccc2no[n+]([O-])c2c1	77.2 (≈ 26 µg/mL)	141	> 30.9	> 150	1.8	< 4	–	–
Cc1c(C(=O)N/N=C/c2ccc3no[n+]([O-])c3c2)no[n+]1[O-]	82.2 (≈ 25 µg/mL)	> 400	> 32.9	> 150	>5	–	–	–
Cc1[nH]cnc1C(=O)N/N=C/c1no[n+]([O-])c1C	> 100	> 400	> 40	> 150	–	–	–	–
Cc1c(C(=O)N/N=C/c2ccco2)no[n+]1[O-]	> 106	> 400	> 42.4	> 150	–	–	–	–
